{"source": "ChEMBL document CHEMBL1138488", "about": "“Synthesis and biological evaluation of 3,3-difluoropyridine-2,4(1H,3H)-dione and 3-deaza-3-fluorouracil base and nucleoside derivatives” (J Med Chem, 2009)", "key": {"Human respirovirus 3": {"tested_on": "Human respirovirus 3", "experiment": "Antiviral activity against Parainfluenza virus type 3 infected in african green monkey Vero cells assessed as inhibition of virus-induced cytopathic effect at <=100 uM", "type": "functional, organism-based", "procedure,_shortened": "(§1)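 Confluent cell monolayers were inoculated with 100 CCID₅₀ of virus, and virus was adsorbed for 1 h. Residual virus was then removed and cells were incubated with serial compound concentrations ([…], ... µM). Cytopathicity was scored once it reached completion in untreated virus-infected control cultures.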"}, "[1]": {"tested_on": "Mammalian orthoreovirus 3", "experiment": "Antiviral activity against Reovirus 3 infected in african green monkey Vero cells assessed as inhibition of virus-induced cytopathic effect at <=100 uM", "type": "functional, organism-based"}, "Sindbis virus": {"tested_on": "Sindbis virus", "experiment": "Antiviral activity against Sindbis virus infected in african green monkey Vero cells assessed as inhibition of virus-induced cytopathic effect at <=100 uM", "type": "functional, organism-based", "procedure,_shortened": "as §1"}, "Punta Toro virus": {"tested_on": "Punta Toro virus", "experiment": "Antiviral activity against Punta Toro virus infected in african green monkey Vero cells assessed as inhibition of virus-induced cytopathic effect at <=100 uM", "type": "functional, organism-based", "procedure,_shortened": "as §1"}, "Human betaherpesvirus 5 [2]": {"tested_on": "Human betaherpesvirus 5", "experiment": "Antiviral activity against HCMV AD169 infected in HEL cells assessed as inhibition of virus-induced cytopathic effect at <=100 uM", "type": "functional, organism-based", "procedure,_shortened": "as §1"}, "Human betaherpesvirus 5 [3]": {"tested_on": "Human betaherpesvirus 5", "experiment": "Antiviral activity against HCMV Davis infected in HEL cells assessed as inhibition of virus-induced cytopathic effect at <=100 uM", "type": "functional, organism-based", "procedure,_shortened": "as §1"}, "Human alphaherpesvirus 3 [4]": {"tested_on": "Human alphaherpesvirus 3", "experiment": "Antiviral activity against thymidine kinase expressing Varicella zoster virus Oka infected in human HEL cells assessed as inhibition of virus-induced cytopathic effect at <=100 uM", "type": "functional, organism-based", "procedure,_shortened": "as §1"}, "Human alphaherpesvirus 3 [5]": {"tested_on": "Human alphaherpesvirus 3", "experiment": "Antiviral activity against thymidine kinase deficient Varicella zoster virus 07/1 infected in human HEL cells assessed as inhibition of virus-induced cytopathic effect at <=100 uM", "type": "functional, organism-based", "procedure,_shortened": "as §1"}, "[6]": {"tested_on": "Human immunodeficiency virus 1", "experiment": "Antiviral activity against HIV1 3B replication in human CEM cells assessed as virus-induced giant cell formation at <=100 uM after 4 days", "type": "functional, organism-based", "settings": "CCRF-CEM", "procedure,_shortened": "(§2)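 CEM cells (~3 × 10⁵ cells/cm³) were infected with 100 CCID₅₀/mL of HIV-1(III_B) or HIV-2(ROD) and seeded into wells containing compound dilutions. After 4 days at 37 °C, virus-induced giant cell formation was examined microscopically.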"}, "[7]": {"tested_on": "Human immunodeficiency virus 2", "experiment": "Antiviral activity against HIV2 ROD replication in human CEM cells assessed as virus-induced giant cell formation at <=100 uM after 4 days", "type": "functional, organism-based", "settings": "CCRF-CEM", "procedure,_shortened": "as §2"}, "L1210": {"tested_on": "L1210", "experiment": "Cytostatic activity against mouse L1210 cells at <=500 uM after 2 days by Coulter counting analysis", "type": "ADME, cell-based", "settings": "l1210, 48 h", "procedure,_shortened": "(§3)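 Murine leukemia L1210 cells were seeded at 50000 cells per well with varying compound concentrations. Viable cell number was counted by Coulter counter after 2 days.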"}, "[8]": {"experiment": "Cytostatic activity against human Molt4/C8 cells at <=500 uM after 3 days by Coulter counting analysis", "type": "ADME, cell-based", "settings": "molt-4, 72 h", "procedure,_shortened": "(§4)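 Molt4/C8 or CEM lymphocytes were seeded at 75000 cells per well with varying compound concentrations. Viable cells were counted by Coulter counter after 3 days. CC₅₀ is the concentration inhibiting cell proliferation by 50%.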"}, "CCRF-CEM": {"tested_on": "CCRF-CEM", "experiment": "Cytostatic activity against human CEM cells at <=500 uM after 3 days by Coulter counting analysis", "type": "cell-based", "settings": "72 h", "procedure,_shortened": "as §4"}, "Human alphaherpesvirus 1 [9]": {"tested_on": "Human alphaherpesvirus 1", "experiment": "Antiviral activity against HSV1 KOS infected in HEL cells assessed as virus-induced cytopathic effect at <=100 uM", "type": "functional, organism-based"}, "Human alphaherpesvirus 1 [10]": {"tested_on": "Human alphaherpesvirus 1", "experiment": "Antiviral activity against acyclovir-resistant […] kinase-deficient HSV1 KOS infected in HEL cells assessed as virus-induced cytopathic effect at <=100 uM", "type": "functional, organism-based"}, "Human alphaherpesvirus 2": {"tested_on": "Human alphaherpesvirus 2", "experiment": "Antiviral activity against HSV2 strain G infected in HEL cells assessed as virus-induced cytopathic effect at <=100 uM", "type": "functional, organism-based"}, "Vaccinia virus": {"tested_on": "Vaccinia virus", "experiment": "Antiviral activity against Vaccinia virus infected in HEL cells assessed as inhibition of virus-induced cytopathic effect at <=100 uM", "type": "functional, organism-based", "settings": "Orthopoxvirus vaccinia"}, "[11]": {"tested_on": "Vesicular stomatitis virus", "experiment": "Antiviral activity against Vesicular stomatitis virus infected in HEL cells assessed as inhibition of virus-induced cytopathic effect at <=100 uM", "type": "functional, organism-based"}, "[12]": {"tested_on": "Vesicular stomatitis virus", "experiment": "Antiviral activity against Vesicular stomatitis virus infected in human HeLa cells assessed as inhibition of virus-induced cytopathic effect at <=100 uM", "type": "functional, organism-based"}, "Coxsackievirus B4": {"tested_on": "Coxsackievirus B4", "experiment": "Antiviral activity against Coxsackievirus B4 infected in human HeLa cells assessed as inhibition of virus-induced cytopathic effect at <=100 uM", "type": "functional, organism-based", "procedure,_shortened": "as §1"}, "[13]": {"tested_on": "Respiratory syncytial virus", "experiment": "Antiviral activity against Respiratory syncytial virus infected in human HeLa cells assessed as inhibition of virus-induced cytopathic effect at <=100 uM", "type": "functional, organism-based", "procedure,_shortened": "as §1"}, "[14]": {"tested_on": "Moloney murine sarcoma virus", "experiment": "Antiviral activity against Moloney sarcoma virus replication infected in mouse […] cells assessed as virus-induced transformation of cells at <=100 uM measured on day 6 postinfection", "type": "functional, organism-based", "procedure,_shortened": "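Murine C3H/3T3 embryo fibroblasts were grown to confluency and infected with Moloney murine sarcoma virus at 75 focus-forming units. Compound concentrations were then added, and virus-induced transformation was examined microscopically at day 6 postinfection.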"}, "[15]": {"experiment": "Cytostatic activity against mouse L1210 cells after 2 days by Coulter counting analysis", "type": "ADME, cell-based", "procedure,_shortened": "as §3"}, "[16]": {"experiment": "Cytostatic activity against human Molt4/C8 cells after 3 days by Coulter counting analysis", "type": "ADME, cell-based, MOLT-4", "procedure,_shortened": "as §4"}, "[17]": {"experiment": "Cytostatic activity against human CEM cells after 3 days by Coulter counting analysis", "type": "cell-based, CCRF-CEM", "procedure,_shortened": "as §4"}}, "note": "The source made the active and inactive calls. The calls are words filed in the database; no cut-off is given here."}
{"smiles": "C#CC1(O)C=CN([C@@H]2O[C@H](CO)[C@@H](O)[C@H]2O)C(=O)C1(F)F", "note": "(some centres undefined)", "values": [{"measurement": "Activity", "setting": "Human respirovirus 3", "result": "inactive"}, {"measurement": "Activity", "setting": "[1]", "result": "inactive"}, {"measurement": "Activity", "setting": "Sindbis virus", "result": "inactive"}, {"measurement": "Activity", "setting": "Punta Toro virus", "result": "inactive"}, {"measurement": "Activity", "setting": "Human betaherpesvirus 5 [2]", "result": "inactive"}, {"measurement": "Activity", "setting": "Human betaherpesvirus 5 [3]", "result": "inactive"}, {"measurement": "Activity", "setting": "Human alphaherpesvirus 3 [4]", "result": "inactive"}, {"measurement": "Activity", "setting": "Human alphaherpesvirus 3 [5]", "result": "inactive"}, {"measurement": "Activity", "setting": "[6]", "result": "inactive"}, {"measurement": "Activity", "setting": "[7]", "result": "inactive"}, {"measurement": "Activity", "setting": "L1210", "result": "Not Active"}, {"measurement": "Activity", "setting": "[8]", "result": "Not Active"}, {"measurement": "Activity", "setting": "CCRF-CEM", "result": "Not Active"}, {"measurement": "Activity", "setting": "Human alphaherpesvirus 1 [9]", "result": "inactive"}, {"measurement": "Activity", "setting": "Human alphaherpesvirus 1 [10]", "result": "inactive"}, {"measurement": "Activity", "setting": "Human alphaherpesvirus 2", "result": "inactive"}, {"measurement": "Activity", "setting": "Vaccinia virus", "result": "inactive"}, {"measurement": "Activity", "setting": "[11]", "result": "inactive"}, {"measurement": "Activity", "setting": "[12]", "result": "inactive"}, {"measurement": "Activity", "setting": "Coxsackievirus B4", "result": "inactive"}, {"measurement": "Activity", "setting": "[13]", "result": "inactive"}, {"measurement": "Activity", "setting": "[14]", "result": "inactive"}]}
{"smiles": "O=c1c(F)c(O)ccn1[C@@H]1O[C@H](CO)[C@@H](O)[C@H]1O", "values": [{"measurement": "Activity", "setting": "Human respirovirus 3", "result": "inactive"}, {"measurement": "Activity", "setting": "[1]", "result": "inactive"}, {"measurement": "Activity", "setting": "Sindbis virus", "result": "inactive"}, {"measurement": "Activity", "setting": "Punta Toro virus", "result": "inactive"}, {"measurement": "Activity", "setting": "Human betaherpesvirus 5 [2]", "result": "inactive"}, {"measurement": "Activity", "setting": "Human betaherpesvirus 5 [3]", "result": "inactive"}, {"measurement": "Activity", "setting": "Human alphaherpesvirus 3 [4]", "result": "inactive"}, {"measurement": "Activity", "setting": "Human alphaherpesvirus 3 [5]", "result": "inactive"}, {"measurement": "Activity", "setting": "[6]", "result": "inactive"}, {"measurement": "Activity", "setting": "[7]", "result": "inactive"}, {"measurement": "CC50 at 48 h", "setting": "[15]", "result": 6.7, "unit": "µM"}, {"measurement": "CC50 at 72 h", "setting": "[16]", "result": 4.4, "unit": "µM"}, {"measurement": "CC50 at 72 h", "setting": "[17]", "result": 9.6, "unit": "µM"}, {"measurement": "Activity", "setting": "L1210", "result": "Not Active"}, {"measurement": "Activity", "setting": "[8]", "result": "Not Active"}, {"measurement": "Activity", "setting": "CCRF-CEM", "result": "Not Active"}, {"measurement": "Activity", "setting": "Human alphaherpesvirus 1 [9]", "result": "inactive"}, {"measurement": "Activity", "setting": "Human alphaherpesvirus 1 [10]", "result": "inactive"}, {"measurement": "Activity", "setting": "Human alphaherpesvirus 2", "result": "inactive"}, {"measurement": "Activity", "setting": "Vaccinia virus", "result": "inactive"}, {"measurement": "Activity", "setting": "[11]", "result": "inactive"}, {"measurement": "Activity", "setting": "[12]", "result": "inactive"}, {"measurement": "Activity", "setting": "Coxsackievirus B4", "result": "inactive"}, {"measurement": "Activity", "setting": "[13]", "result": "inactive"}, {"measurement": "Activity", "setting": "[14]", "result": "inactive"}]}
{"smiles": "NC(=O)Cc1ccn([C@@H]2O[C@H](CO)[C@@H](O)[C@@H]2O)c(=O)c1F", "values": [{"measurement": "Activity", "setting": "Human respirovirus 3", "result": "inactive"}, {"measurement": "Activity", "setting": "[1]", "result": "inactive"}, {"measurement": "Activity", "setting": "Sindbis virus", "result": "inactive"}, {"measurement": "Activity", "setting": "Punta Toro virus", "result": "inactive"}, {"measurement": "Activity", "setting": "Human betaherpesvirus 5 [2]", "result": "inactive"}, {"measurement": "Activity", "setting": "Human betaherpesvirus 5 [3]", "result": "inactive"}, {"measurement": "Activity", "setting": "Human alphaherpesvirus 3 [4]", "result": "inactive"}, {"measurement": "Activity", "setting": "Human alphaherpesvirus 3 [5]", "result": "inactive"}, {"measurement": "Activity", "setting": "[6]", "result": "inactive"}, {"measurement": "Activity", "setting": "[7]", "result": "inactive"}, {"measurement": "Activity", "setting": "L1210", "result": "Not Active"}, {"measurement": "Activity", "setting": "[8]", "result": "Not Active"}, {"measurement": "Activity", "setting": "CCRF-CEM", "result": "Not Active"}, {"measurement": "Activity", "setting": "Human alphaherpesvirus 1 [9]", "result": "inactive"}, {"measurement": "Activity", "setting": "Human alphaherpesvirus 1 [10]", "result": "inactive"}, {"measurement": "Activity", "setting": "Human alphaherpesvirus 2", "result": "inactive"}, {"measurement": "Activity", "setting": "Vaccinia virus", "result": "inactive"}, {"measurement": "Activity", "setting": "[11]", "result": "inactive"}, {"measurement": "Activity", "setting": "[12]", "result": "inactive"}, {"measurement": "Activity", "setting": "Coxsackievirus B4", "result": "inactive"}, {"measurement": "Activity", "setting": "[13]", "result": "inactive"}, {"measurement": "Activity", "setting": "[14]", "result": "inactive"}]}
